# According to ChEMBL document CHEMBL1123563, “New antifilarial agents. 1. Epoxy sulfonamides and ethynesulfonamides” (J Med Chem, 1987):
# Calls of active or inactive are those of the source.
# What was measured:
# molinema dessetae [1] = assay: Antifilarial activity against Molinema dessetae in vivo against female adult worms at a dose of 1000 mg/kg subcutaneously once a day for 5 days; Active; assay type: functional, organism-based; design: dose 1000 mg/kg
# molinema dessetae [2] = assay: Antifilarial activity against Molinema dessetae in vivo against male adult worms at a dose of 1000 mg/kg subcutaneously once a day for 5 days; Active; assay type: functional, organism-based; design: dose 1000 mg/kg
# [3] = Antifilarial activity against Molinema dessetae in vivo in Proechimys oris the natural host at a dose of 1000 mg/kg subcutaneously once a day for 5 days. Value is expressed as number of infected P. oris.; assay type: functional; conditions: route subcutaneous
# [4] = Effective concentration of compound necessary to kill 50% of infective larvae of Molinema dessetae after 7 days was determined in vitro; assay type: functional
# molinema dessetae [5] = test system: molinema dessetae;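 also: in vitro assay on infective-stage larvae, EC90 being the concentration lethal to 90% of larvae after 7 days of exposure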
# molinema dessetae [6] = assay: Antifilarial activity against Molinema dessetae in vivo against male adult worms at a dose of 200 mg/kg subcutaneously once a day for 5 days; Active; assay type: functional, organism-based; design: dose 200 mg/kg
# How it was run: (§1)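 Proechimys oris of both sexes were each infected with 200 infective larvae dissected from Aedes aegypti mosquitoes. Microfilaremia was checked, and the rodents were treated 150–180 days post-infection. Compound was given subcutaneously as a 1% carboxymethylcellulose suspension once daily for 5 consecutive days. Microfilaremia was followed for 6 weeks, then adult male and female worms were counted at autopsy. A compound was scored active if no males and ≤1.6 females were found (p = 0.12).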
# molinema dessetae [7] = assay: Antifilarial activity against Molinema dessetae in vivo against male adult worms at a dose of 50 mg/kg subcutaneously once a day for 5 days; Inactive; assay type: functional, organism-based; design: dose 50 mg/kg; how it was run: as §1
# [8] = Antifilarial activity against Molinema dessetae in vivo in Proechimys oris the natural host at a dose of 200 mg/kg subcutaneously once a day for 5 days. Value is expressed as number of infected P. oris.; assay type: functional; conditions: route subcutaneous; how it was run: as §1
# [9] = Antifilarial activity against Molinema dessetae in vivo in Proechimys oris the natural host at a dose of 50 mg/kg subcutaneously once a day for 5 days. Value is expressed as number of infected P. oris.; assay type: functional; conditions: route subcutaneous; how it was run: as §1
# [10] = Effective concentration of compound necessary to kill 50% of infective larvae of Molinema dessetae after 7 days was determined in vitro; Value ranges from 20-100; assay type: functional
# How it was run: (§2)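 Infective larvae from the intermediate host were decontaminated and held 20 per 1.5 mL in a biphasic medium: L929 feeder layer with RPMI and fetal calf serum (90:10), plus penicillin and streptomycin. Compound solutions at several concentrations were made in DMSO, and 10 μL of each was added. After 7 days, survival was corrected by control, in duplicate runs. EC ranges are given in μM.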
# molinema dessetae [11] = assay: Antifilarial activity against Molinema dessetae in vivo against female adult worms at a dose of 200 mg/kg subcutaneously once a day for 5 days; Active; assay type: functional, organism-based; design: dose 200 mg/kg; how it was run: as §1
# molinema dessetae [12] = assay: Effective concentration of compound necessary to kill 90% of infective larvae of Molinema dessetae after 7 days was determined in vitro; Value ranges from 100-500; assay type: functional; how it was run: as §2
# molinema dessetae [13] = assay: Antifilarial activity against Molinema dessetae in vivo against male adult worms at a dose of 40 mg/kg subcutaneously once a day for 5 days; Active; assay type: functional, organism-based; design: dose 40 mg/kg
# [14] = Antifilarial activity against Molinema dessetae in vivo in Proechimys oris the natural host at a dose of 40 mg/kg subcutaneously once a day for 5 days. Value is expressed as number of infected P. oris.; assay type: functional; conditions: route subcutaneous
# [15] = Effective concentration of compound necessary to kill 50% of infective larvae of Molinema dessetae after 7 days was determined in vitro; Value ranges from 100-500; assay type: functional; how it was run: as §2
# molinema dessetae [16] = assay: Antifilarial activity against Molinema dessetae in vivo against female adult worms at a dose of 40 mg/kg subcutaneously once a day for 5 days; Active; assay type: functional, organism-based; design: dose 40 mg/kg
Compound,Activity (molinema dessetae [1]),Activity (molinema dessetae [2]),Activity [3],EC50 [4] [µM],EC90 (molinema dessetae [5]) [µM],Activity (molinema dessetae [6]),Activity (molinema dessetae [7]),Activity [8],Activity [9],EC50 [10] [µM],Activity (molinema dessetae [11]),EC90 (molinema dessetae [12]) [µM],Activity (molinema dessetae [13]),Activity [14],EC50 [15] [µM],Activity (molinema dessetae [16])
C[C@@H]1O[C@@H]1P(=O)([O-])[O-].[Na+].[Na+] [PHOSPHOMYCIN DISODIUM],Active,Active,2,> 500,> 500,–,–,–,–,–,–,–,–,–,–,–
CN(C)S(=O)(=O)[C@@H]1O[C@H]1c1ccccc1,–,–,–,–,–,Active,inactive,2,2,100,Active,500,–,–,–,–
Cc1ccc(C(=O)Nc2ccc(S(=O)(=O)O)c3cc(S(=O)(=O)O)cc(S(=O)(=O)O)c23)cc1NC(=O)c1cccc(NC(=O)Nc2cccc(C(=O)Nc3cc(C(=O)Nc4ccc(S(=O)(=O)O)c5cc(S(=O)(=O)O)cc(S(=O)(=O)O)c45)ccc3C)c2)c1 [SURAMIN],–,–,–,–,–,–,–,–,–,–,–,500,Active,2,500,Active
